Assay results reported in ChEMBL document CHEMBL1124444, “Hydroxyacetophenone-derived antagonists of the peptidoleukotrienes” (1989).
Activity calls are given as the source filed them. The calls are words filed in the database; no cut-off is given here.

Key:
Cavia porcellus [1] = organism: Cavia porcellus; experiment: Percent inhibition of the leukotriene E4 (LTE4)-induced contraction of guinea pig tracheal spirals at 3.3 uM concentration; details: Trachea
[2] = target: T1, Cysteinyl leukotriene receptor 1 (Cavia porcellus) (UniProt Q2NNR5); experiment: Dissociation constant (KB) […] was evaluated in vitro in isolated guinea pig tracheal strips
T1 sequence (whole entry): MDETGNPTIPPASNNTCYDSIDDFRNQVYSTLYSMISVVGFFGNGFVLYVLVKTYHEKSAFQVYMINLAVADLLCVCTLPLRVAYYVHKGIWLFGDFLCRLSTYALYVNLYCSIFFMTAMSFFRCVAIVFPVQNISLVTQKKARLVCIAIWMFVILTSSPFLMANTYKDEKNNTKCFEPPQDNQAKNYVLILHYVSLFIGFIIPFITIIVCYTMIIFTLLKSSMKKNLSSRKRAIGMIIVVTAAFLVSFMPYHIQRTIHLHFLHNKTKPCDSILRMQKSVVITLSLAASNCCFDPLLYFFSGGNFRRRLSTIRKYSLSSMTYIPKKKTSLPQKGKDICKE

Cavia porcellus [3] = experiment: Compound (50 mg/kg, intraperitoneally) was tested in spontaneously breathing, conscious guinea pigs challenged with aerosolized LTD4 (60-min pretreatment); type: functional
Cavia porcellus [4] = organism: Cavia porcellus; experiment: Percent inhibition of the leukotriene E4 (LTE4)-induced contraction of guinea pig tracheal spirals at 1 uM concentration; details: Trachea
Cavia porcellus [5] = organism: Cavia porcellus; experiment: Percent inhibition of the leukotriene E4 (LTE4)-induced contraction of guinea pig tracheal spirals at 0.33 uM concentration; details: Trachea
Cavia porcellus [6] = organism: Cavia porcellus; experiment: Percent inhibition of the leukotriene E4 (LTE4)-induced contraction of guinea pig tracheal spirals at 50 uM concentration; NS means data was not statistically significant; type: functional; details: Trachea
Method in brief: (§1)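 Guinea pig tracheal spirals were split into paired sections in 10 mL baths of modified Krebs at 37 °C, gassed with 95% O₂/5% CO₂, under 2 g resting tension. After 60 min equilibration (washes every 15 min), reproducible contractions to 8 nM LTD₄ or 8 nM LTE₄ were obtained. Compound was added for 10 min, then agonist challenge repeated; percent inhibition is relative to the vehicle-treated paired section.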

Cavia porcellus [7] = organism: Cavia porcellus; experiment: Percent inhibition of the leukotriene E4 (LTE4)-induced contraction of guinea pig tracheal spirals at 5 uM concentration; type: functional; details: Trachea
Method in brief: as §1

Cavia porcellus [8] = organism: Cavia porcellus; experiment: Percent inhibition of the leukotriene E4 (LTE4)-induced contraction of guinea pig tracheal spirals at 1 uM concentration; type: functional; details: Trachea
Method in brief: as §1

Cavia porcellus [9] = organism: Cavia porcellus; experiment: Percent inhibition of the leukotriene D4 (LTD4)-induced contraction of guinea pig tracheal spirals at 4 uM concentration; NS means data was not statistically significant; type: functional; details: Trachea
Method in brief: as §1

Cavia porcellus [10] = organism: Cavia porcellus; experiment: Inhibition of the leukotriene D4 (LTD4)-induced contraction of guinea pig tracheal spirals at 10 uM concentration; type: functional; details: Trachea
Method in brief: as §1

Cavia porcellus [11] = organism: Cavia porcellus; experiment: Percent inhibition of the leukotriene D4 (LTD4)-induced contraction of guinea pig tracheal spirals at 4 uM concentration; NS means data was not statistically significant.; type: functional; details: Trachea
Method in brief: as §1

Cavia porcellus [12] = organism: Cavia porcellus; experiment: Percent inhibition of the leukotriene D4 (LTD4)-induced contraction of guinea pig tracheal spirals at 100 uM concentration; type: functional; details: Trachea
Method in brief: as §1

[13] = target: T1, Cysteinyl leukotriene receptor 1 (Cavia porcellus); experiment: Dissociation constant (KB) versus Cysteinyl leukotriene D4 receptor was evaluated in vitro in isolated guinea pig tracheal strips
Cavia porcellus [14] = organism: Cavia porcellus; experiment: Percent inhibition of the leukotriene D4-induced contraction of guinea pig tracheal spirals at 4 uM concentration; type: functional; details: Trachea
Method in brief: as §1

Cavia porcellus [15] = experiment: Compound (50 mg/kg, intraperitoneally) was tested in spontaneously breathing, conscious guinea pigs challenged with aerosolized LTD4 (30-min pretreatment); type: functional
Cavia porcellus [16] = experiment: Compound (50 mg/kg, intraperitoneally) was tested in spontaneously breathing, conscious guinea pigs challenged with aerosolized LTD4 (60-min pretreatment); NS means data were not statistically significant.; type: functional, organism-based
Cavia porcellus [17] = organism: Cavia porcellus; experiment: Percent inhibition of the leukotriene E4 (LTE4)-induced contraction of guinea pig tracheal spirals at 1 uM concentration; NS means data was not statistically significant; details: Trachea
Cavia porcellus [18] = organism: Cavia porcellus; experiment: Percent inhibition of the leukotriene E4 (LTE4)-induced contraction of guinea pig tracheal spirals at 50 uM concentration; NS means data was not statistically significant.; type: functional; details: Trachea
Method in brief: as §1

Cavia porcellus [19] = organism: Cavia porcellus; experiment: Percent inhibition of the leukotriene E4 (LTE4)-induced contraction of guinea pig tracheal spirals at 10 uM concentration; NS means data was not statistically significant; type: functional; details: Trachea
Method in brief: as §1

Cavia porcellus [20] = organism: Cavia porcellus; experiment: Percent inhibition of the leukotriene E4 (LTE4)-induced contraction of guinea pig tracheal spirals at 10 uM concentration; NS means data was not statistically significant.; type: functional; details: Trachea
Method in brief: as §1

Cavia porcellus [21] = organism: Cavia porcellus; experiment: Percent inhibition of the leukotriene E4 (LTE4)-induced contraction of guinea pig tracheal spirals at 50 uM concentration; type: functional; details: Trachea
Method in brief: as §1

Cavia porcellus [22] = organism: Cavia porcellus; experiment: Percent inhibition of the leukotriene D4 (LTD4)-induced contraction of guinea pig tracheal spirals at 50 uM concentration; NS means data was not statistically significant.; type: functional; details: Trachea
Method in brief: as §1

## CCCc1c(OCc2ccc(C(=O)Nc3nn[nH]n3)cc2OC)ccc(C(C)=O)c1O
Cavia porcellus [1]
  inhibition at 3.3 µM: 43%

## CCCc1c(OCc2ccc(/C=C/C(=O)O)cc2)ccc(C(C)=O)c1O
[2]
  Kb: 570 nM
Cavia porcellus [3]
  Protection: 34%
Cavia porcellus [4]
  inhibition at 1 µM: 48%

## CCCc1c(OCc2cccc(NC(=O)c3ccccc3C(=O)O)c2)ccc(C(C)=O)c1O
[2]
  Kb: 160 nM
Cavia porcellus [3]
  Protection: 9%
Cavia porcellus [4]
  inhibition at 1 µM: 94%
Cavia porcellus [5]
  inhibition at 0.33 µM: 45%

## CCCc1c(OCc2ccc(C(=O)O)cc2OC)ccc(CCC(=O)O)c1O
Cavia porcellus [6]
  inhibition: Not statistically significant

## C=C(C)Cc1c(OCc2ccc(C(=O)O)cc2OC)ccc(C(C)=O)c1O
[2]
  Kb: 1640 nM
Cavia porcellus [7]
  inhibition at 5 µM: 82%
Cavia porcellus [8]
  inhibition at 1 µM: 35%
Cavia porcellus [3]
  Protection: 30%

## CCCc1c(OCc2ccc(C(=O)O)c(OC)c2)ccc(C(C)=O)c1O
Cavia porcellus [9]
  inhibition: Not statistically significant
Cavia porcellus [10]
  inhibition at 10 µM: 44%

## CCCc1c(OCc2ccc(C(=O)O)cc2OC)ccc(C(C)=O)c1N
Cavia porcellus [11]
  inhibition: Not statistically significant
Cavia porcellus [10]
  inhibition at 10 µM: 43%

## CCCc1c(OCC(O)CNC(CS)C(=O)NCC(=O)O)ccc(C(C)=O)c1O (centres undefined)
Cavia porcellus [12]
  inhibition at 100 µM: 33%

## CCCc1c(OCc2ccc(C(=O)O)cc2OC)ccc(C(C)=O)c1O
[13]
  Kb: 360 nM
Cavia porcellus [3]
  Protection: 19%
Cavia porcellus [10]
  inhibition at 10 µM: 99%

## CCCc1c(OCC(O)COc2ccc3c(=O)cc(C(=O)O)oc3c2CCC)ccc(C(C)=O)c1O (centres undefined) [FPL-55712]
Cavia porcellus [14]
  inhibition at 4 µM: 62%
Cavia porcellus [15]
  Protection: 32%
Cavia porcellus [16]
  Protection: inactive

## CCCc1c(OCc2ccc(-c3nn[nH]n3)cc2OC)ccc(C(C)=O)c1O
Cavia porcellus [1]
  inhibition at 3.3 µM: 45%
Cavia porcellus [17]
  inhibition: Not statistically significant

## COc1cc(C(=O)O)ccc1COc1ccc(C(C)=O)c(O)c1CCCC(=O)O
Cavia porcellus [18]
  inhibition: Not statistically significant

## CCCc1c(OCc2ccc(C(=O)O)cc2OC)ccc(C(=O)O)c1O
Cavia porcellus [18]
  inhibition: Not statistically significant

## CCCc1c(OCc2cc(/C=C\C(=O)O)ccc2OC)ccc(C(C)=O)c1O
Cavia porcellus [10]
  inhibition at 10 µM: 28%
Cavia porcellus [4]
  inhibition at 1 µM: 14%

## CCCc1c(OCc2ccc(C(=O)O)cc2OC)ccc(C(=O)OC)c1O
[2]
  Kb: 3180 nM
Cavia porcellus [7]
  inhibition at 5 µM: 52%
Cavia porcellus [3]
  Protection: 29%

## CCCc1c(OCCCSCC(=O)O)ccc(C(C)=O)c1O
Cavia porcellus [10]
  inhibition at 10 µM: 62%
Cavia porcellus [12]
  inhibition at 100 µM: 100%

## CCCc1c(OCc2ccc(C(=O)O)cc2OC)ccc(C(=O)Oc2ccccc2)c1O
Cavia porcellus [19]
  inhibition: Not statistically significant

## CCCc1c(OCc2ccc(C(=O)O)cc2OC)ccc(C(=O)N(C)C)c1O
Cavia porcellus [20]
  inhibition: Not statistically significant
Cavia porcellus [21]
  inhibition at 50 µM: 84%

## CCCCCCc1c(OCc2ccc(C(=O)O)cc2OC)ccc(C(C)=O)c1O
Cavia porcellus [22]
  inhibition: Not statistically significant
